These results are taken from ChEMBL document CHEMBL3399968, “Diarylsulfonamides and their bioisosteres as dual inhibitors of alkaline phosphatase and carbonic anhydrase: Structure activity relationship and molecular modelling studies” (Bioorg Med Chem, 2015).

Test [1] deals with Carbonic anhydrase 2 (Bos taurus, UniProt P00921). The test can be described thus: Inhibition of bovine carbonic anhydrase 2 assessed as hydrolysis of p-nitrophenyl acetate after 30 mins by spectrophotometric method.
The target of test [2] is Intestinal-type alkaline phosphatase (Bos taurus, UniProt P19111). The test can be described thus: Inhibition of calf intestinal alkaline phosphatase using CDP-star chemiluminescent substrate assessed as change in luminescence by spectrophotometric method.
Test [3] addresses T1, Alkaline phosphatase, tissue-nonspecific isozyme (Bos taurus, UniProt P09487).
T1 sequence (P09487 whole entry): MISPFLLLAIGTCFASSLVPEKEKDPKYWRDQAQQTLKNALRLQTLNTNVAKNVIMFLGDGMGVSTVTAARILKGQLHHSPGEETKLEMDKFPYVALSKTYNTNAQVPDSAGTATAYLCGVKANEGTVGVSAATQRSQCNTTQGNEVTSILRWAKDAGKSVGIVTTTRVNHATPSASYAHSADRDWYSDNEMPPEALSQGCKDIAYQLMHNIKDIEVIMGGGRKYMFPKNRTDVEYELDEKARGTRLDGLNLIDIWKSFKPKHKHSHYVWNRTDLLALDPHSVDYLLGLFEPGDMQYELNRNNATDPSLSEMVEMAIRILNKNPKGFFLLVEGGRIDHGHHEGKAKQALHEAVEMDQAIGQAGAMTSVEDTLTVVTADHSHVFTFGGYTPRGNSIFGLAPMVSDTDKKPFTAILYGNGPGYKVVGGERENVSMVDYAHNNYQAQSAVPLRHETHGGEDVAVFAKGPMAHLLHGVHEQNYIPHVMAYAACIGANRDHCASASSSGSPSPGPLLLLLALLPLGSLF
Put plainly: Inhibition of bovine kidney non-specific alkaline phosphatase using CDP-star chemiluminescent substrate assessed as change in luminescence by spectrophotometric method.

Test [4] addresses T2, Alkaline phosphatase, tissue-nonspecific isozyme (Bos taurus) (UniProt P09487).
T2 sequence (whole entry): T1 sequence (P09487 whole entry)
Put plainly: Inhibition of bovine kidney non-specific alkaline phosphatase using CDP-star chemiluminescent substrate assessed as change in luminescence at 0.2 mM by spectrophotometric method. The method, boiled down: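 Buffer: 8 M DEA pH 9.8, 2.5 mM MgCl2, 0.05 mM ZnCl2. Compound 0.2 mM, final DMSO 1% (v/v), with TNAP (1:800 dilution, 0.8 units/mL); pre-incubated 3–5 min at 37 °C, luminescence pre-read; CDP-star added to 110 µM final; 15 min at 37 °C, after-read. Percent inhibition vs uninhibited control; levamisole 2 mM per well as positive control.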

Test [5] has as its target Carbonic anhydrase 2 (Bos taurus) (UniProt P00921). Put plainly: Inhibition of bovine carbonic anhydrase 2 assessed as hydrolysis of p-nitrophenyl acetate at 0.5 mM after 30 mins by spectrophotometric method. The procedure, abridged: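 Bovine CA (50 U/well) in 50 mM Tris-sulfate pH 7.6 with 0.1 mM ZnCl2; compound at 0.5 mM in 1% DMSO; pre-incubated 10 min at 25 °C, pre-read at 348 nm; p-nitrophenyl acetate added to 0.6 mM final; 30 min at 25 °C, read at 348 nm.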

Sequence of Carbonic anhydrase 2 (Bos taurus) (P00921 2-260 limits assumed): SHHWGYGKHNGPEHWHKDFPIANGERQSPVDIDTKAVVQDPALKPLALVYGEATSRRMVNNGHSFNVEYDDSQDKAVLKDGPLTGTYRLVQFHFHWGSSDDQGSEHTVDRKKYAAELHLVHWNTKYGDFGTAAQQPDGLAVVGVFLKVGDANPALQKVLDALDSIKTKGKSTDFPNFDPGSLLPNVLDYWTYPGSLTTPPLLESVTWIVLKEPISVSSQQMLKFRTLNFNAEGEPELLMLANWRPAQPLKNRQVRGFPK
Sequence of Intestinal-type alkaline phosphatase (P19111 whole entry): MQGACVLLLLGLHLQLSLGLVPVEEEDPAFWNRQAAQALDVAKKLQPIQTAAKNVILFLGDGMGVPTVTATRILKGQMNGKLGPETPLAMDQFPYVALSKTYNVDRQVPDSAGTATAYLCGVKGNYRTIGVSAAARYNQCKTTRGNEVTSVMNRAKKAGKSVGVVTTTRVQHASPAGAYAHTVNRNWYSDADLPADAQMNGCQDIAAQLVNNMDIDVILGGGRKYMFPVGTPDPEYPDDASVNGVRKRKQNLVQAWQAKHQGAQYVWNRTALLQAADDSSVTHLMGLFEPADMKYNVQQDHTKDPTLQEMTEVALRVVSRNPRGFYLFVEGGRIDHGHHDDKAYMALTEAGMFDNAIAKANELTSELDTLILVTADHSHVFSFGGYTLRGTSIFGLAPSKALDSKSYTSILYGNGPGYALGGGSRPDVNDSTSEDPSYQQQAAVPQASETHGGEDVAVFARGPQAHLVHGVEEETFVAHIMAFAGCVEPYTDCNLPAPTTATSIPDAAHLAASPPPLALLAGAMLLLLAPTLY
Sequence of Carbonic anhydrase 2 (P00921 whole entry): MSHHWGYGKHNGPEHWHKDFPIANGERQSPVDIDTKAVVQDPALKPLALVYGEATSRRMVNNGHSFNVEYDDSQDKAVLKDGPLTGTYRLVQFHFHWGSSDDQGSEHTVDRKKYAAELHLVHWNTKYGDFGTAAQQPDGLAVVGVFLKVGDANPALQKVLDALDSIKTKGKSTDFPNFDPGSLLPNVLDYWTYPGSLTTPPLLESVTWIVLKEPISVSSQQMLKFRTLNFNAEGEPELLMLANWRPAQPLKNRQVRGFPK

For `Cc1ccc(S(=O)(=O)Nc2ccc(S(N)(=O)=O)cc2)cc1`, the IC50 (as a rule, the point on the concentration scale where inhibition reaches its midpoint) came out at 57 nM in test [1] (read-out: IC50), 14500 nM in test [2] and 222000 nM in test [3]. For the same compound, the Ki (commonly a dissociation constant, usually derived from enzyme kinetics or from competition with a known ligand) in test [3] came out at 91900 nM.
For `Cc1ccc(S(=O)(=O)NCc2ccc(S(N)(=O)=O)cc2)cc1`, the IC50 in test [1] (read-out: IC50) was found to be 134 nM; in test [2] it was 140 nM; in test [3] it was 115 nM. Also, the inhibition constant (Ki) in test [3] was 50 nM.
Consider `NS(=O)(=O)c1ccc(CCNS(=O)(=O)c2ccc(F)cc2)cc1`, for which the values for the half-inhibitory concentration (IC50) in test [1] (read-out: IC50) and in test [2] were 35 nM and 11700 nM, respectively. The inhibition – broadly, the relative decrease from the control value, in per cent – in test [4] came to 44.1%.
Regarding `NS(=O)(=O)c1ccc(CCNC(=O)c2ccc(F)cc2)cc1`, the IC50 in test [1] (read-out: IC50) was 656 nM; in test [2] it was 6730 nM; in test [3], 22500 nM. The inhibition constant Ki in test [3] is 4510 nM.
As for `Cc1ccc(S(=O)(=O)Nc2ccccc2)cc1`, in test [2], the IC50 was determined as 9150 nM. Moreover, in test [3], the half-maximal inhibitory concentration (IC50) stood at 180 nM and the Ki turned out to be 70 nM.
`CCOc1ccc(NS(=O)(=O)c2ccc(F)cc2)cc1`: the IC50 result in test [1] was “Not Active”; in test [2] it was 720 nM. Besides, the inhibition in test [4] stood at 39.5%.
Turning to `NS(=O)(=O)c1cccc(NC(=O)c2ccc(F)cc2)c1`, in test [2], the IC50 was 9750 nM. Also, in test [3], the IC50 was 55600 nM and the Ki was 16200 nM. Moreover, the inhibition in test [5] stood at 36.4%.
For the compound `NS(=O)(=O)c1ccc(NC(=O)c2ccccc2)cc1`, in test [2], the 50% inhibitory concentration (IC50) is 3050 nM. Further, in test [3], the IC50 was determined as 70100 nM and the inhibition constant Ki is 16600 nM. Also, in test [5], the inhibition stood at 48.4%.
`c1ccc([C@H]2CN3CCSC3=N2)cc1` [LEVAMISOLE]: the Ki in test [3] was 1810 nM.
For the compound `Cc1ccc(S(=O)(=O)NCCc2ccc(S(N)(=O)=O)cc2)cc1`, the IC50 in test [1] (read-out: IC50) was 241 nM; in test [2], 2960 nM; in test [3], 41200 nM. For the same compound, the inhibition constant (Ki) in test [3] turned out to be 17600 nM.
The like results for `NS(=O)(=O)c1cccc(NS(=O)(=O)c2ccc(F)cc2)c1` were, in that order, 100 nM, 1270 nM, 150 nM and 60 nM.
In the case of `CCOc1ccc(NS(=O)(=O)c2ccc(C)cc2)cc1`, the concentration for half-maximal inhibition (IC50) result in test [1] was “Not Active”; in test [2], 30100 nM; in test [3], 310 nM. In test [3], the Ki worked out at 128 nM.
For `NS(=O)(=O)c1ccc(CNS(=O)(=O)c2ccc(F)cc2)cc1`, the half-inhibitory concentration (IC50) worked out at 215 nM in test [1] (read-out: IC50), 1350 nM in test [2] and 2940 nM in test [3]. The Ki in test [3] was 1250 nM.
The like results for `Cc1ccc(S(=O)(=O)Nc2cccc(S(N)(=O)=O)c2)cc1` were, in that order, 152 nM, 8270 nM, 2240 nM and 950 nM.
The like results for `NS(=O)(=O)c1ccc(CCNC(=O)c2ccccc2)cc1` were, in that order, 544 nM, 429 nM, 10300 nM and 3960 nM.
For `NS(=O)(=O)c1ccc(NS(=O)(=O)c2ccc(F)cc2)cc1`, the IC50 in test [1] (read-out: IC50) turned out to be 100 nM; in test [2] it was 1130 nM; in test [3], 3260 nM. Besides, the Ki in test [3] turned out to be 1390 nM.
Consider `NS(=O)(=O)c1ccc(NC(=O)c2ccc(F)cc2)cc1`, for which the half-maximal inhibitory concentration (IC50) in test [2] is 5910 nM. Besides, in test [3], the IC50 was found to be 58600 nM and the inhibition constant (Ki) was determined as 25100 nM. In test [5], the inhibition amounted to 47.3%.
As for `NS(=O)(=O)c1ccc(CNC(=O)c2ccc(F)cc2)cc1`, the 50% inhibitory concentration (IC50) in test [1] (read-out: IC50) is 821 nM; in test [2] it was 1180 nM; in test [3], 613 nM. Moreover, the Ki in test [3] is 299 nM.
Consider `NS(=O)(=O)c1ccc(CNC(=O)c2ccccc2)cc1`, for which the IC50 in test [1] (read-out: IC50) amounted to 691 nM; in test [2] it was 4450 nM; in test [3], 2870 nM. Besides, the inhibition constant Ki in test [3] stood at 918 nM.
